Reference: ChEMBL document CHEMBL1131493, “Inhibitors of farnesyl protein transferase. 4-Amido, 4-carbamoyl, and 4-carboxamido derivatives of 1-(8-chloro-6,11-dihydro-5H-benzo[5,6]- cyclohepta[1,2-b]pyridin-11-yl)piperazine and 1-(3-bromo-8-chloro-6,11- dihydro-5H-benzo[5,6]cyclohepta[1,2-b]pyridin-11-yl)piperazine” (J Med Chem, 1998)
pIC50: −log10 of the molar value. Each block holds one compound with its values, some of them ahead of it.

Legend:
[1] = In vivo antitumor efficacy in cynomolgus monkeys by injecting a dose of 5 mg/kg, as HCl salt in saline solution,i/v and the serum half-life was determined; format: ADME, organism-based, Macaca fascicularis; parameters: dose 5 mg/kg; details: cynomolgus monkey, iv
How it was run: (§1)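 Serum pharmacokinetics in nude mice or cynomolgus monkeys after oral (po) or iv dosing. Compounds were given as hydrochloride salts in 20% HPβCD unless otherwise noted. Other formulations were the hydrochloride salt in saline, the micronized free base in 20% HPβCD or corn oil (po) with saline for iv, or the hydrochloride salt in 0.4% methyl cellulose (po).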

[2] = In vivo antitumor efficacy in nude mice 0-24 hr after iv dose of 25 mg/kg expressed as Area under the curve; format: ADME, organism-based; parameters: time < 24 hr, dose 25 mg/kg, route intravenous; details: mouse; how it was run: as §1
[3] = In vivo antitumor efficacy in nude mice after peroral dose of 10 mg/kg expressed as Area under the curve; format: ADME, organism-based; parameters: dose 10 mg/kg, route oral; details: mouse, po; how it was run: as §1
[4] = test system: Cynomolgus monkey; experiment: In vivo antitumor efficacy after peroral dose of 10 mg/kg in cynomolgus monkeys expressed as duration for which compound was present above IC50; format: ADME, organism-based, Macaca fascicularis; parameters: dose 10 mg/kg, route oral; details: po; how it was run: as §1
[5] = test system: Cynomolgus monkey; experiment: (§2) Maximal plasma concentration in cynomolgus monkeys after 10 mg/kg oral dose; format: ADME, organism-based, Macaca fascicularis; parameters: dose 10 mg/kg, route oral; details: in vivo; how it was run: as §1
[6] = as §2; format: ADME, organism-based, Macaca fascicularis; parameters: dose 10 mg/kg, route oral; details: cynomolgus monkey, plasma; how it was run: as §1
[7] = In vivo antitumor efficacy in nude mice by injecting a dose of 25 mg/kg iv and serum half-life was determined; format: ADME, organism-based; parameters: dose 25 mg/kg, route intravenous; details: mouse; how it was run: as §1
[8] = test system: Mus musculus; experiment: In vivo antitumor efficacy after peroral dose of 10 mg/kg in mice expressed as duration for which compound was present above IC50; format: ADME, organism-based; parameters: dose 10 mg/kg, route oral; details: po; how it was run: as §1
[9] = In vivo antitumor efficacy in nude mice 0-24 hr after peroral dose of 25 mg/kg expressed as Area under the curve; format: ADME, organism-based; parameters: time < 24 hr, dose 25 mg/kg, route oral; details: nude, mouse, po; how it was run: as §1
[10] = In vivo antitumor efficacy in cynomolgus monkeys 0-48 hr after peroral dose of 10 mg/kg expressed as Area under the curve; format: ADME, organism-based, Macaca fascicularis; parameters: time < 48 hr, dose 10 mg/kg, route oral; details: cynomolgus monkey, po; how it was run: as §1
[11] = In vivo antitumor efficacy in cynomolgus monkeys 0-48 hr after iv dose of 5 mg/kg expressed as Area under the curve; format: ADME, organism-based, Macaca fascicularis; parameters: time < 48 hr, dose 5 mg/kg, route intravenous; details: cynomolgus monkey; how it was run: as §1
[12] = Oral bioavailability in mouse (nude) (dose of 25 mg/kg); format: ADME, organism-based; details: in vivo; how it was run: as §1
[13] = Maximal plasma concentration in cynomolgus monkeys after 5 mg/kg oral dose; format: ADME, organism-based, Macaca fascicularis; parameters: dose 5 mg/kg, route oral; details: cynomolgus monkey; how it was run: as §1
[14] = (§3) Maximal plasma concentration in nude mice after 25 mg/kg oral dose; format: ADME, organism-based; parameters: dose 25 mg/kg, route oral; details: mouse; how it was run: as §1
[15] = In vivo antitumor efficacy in cynomolgus monkeys 0-48 hr after peroral dose of 5 mg/kg expressed as Area under the curve; format: ADME, organism-based, Macaca fascicularis; parameters: time < 48 hr, dose 5 mg/kg, route oral; details: cynomolgus monkey, po; how it was run: as §1
[16] = In vivo antitumor efficacy peroral dose of 25 mg/kg expressed as duration for which compound was present above IC50; format: ADME, organism-based; parameters: dose 25 mg/kg, route oral; details: po; how it was run: as §1
[17] = molecular target: geranylgeranyltransferase type-I (Rattus norvegicus, UniProt P53610+Q04631); experiment: Inhibition of rat Geranylgeranyl transferase (GGPT); format: protein-complex assay
[18] = Bioavailability in cynomolgus monkey (dose 5 mg/kg i.v.); format: ADME, organism-based, Macaca fascicularis; details: in vivo, iv; how it was run: as §1
[19] = test system: Mus musculus; experiment: In vivo antitumor efficacy after peroral dose of 25 mg/kg in mice expressed as duration for which compound was present above IC50; format: ADME, organism-based; parameters: dose 25 mg/kg, route oral; details: po; how it was run: as §1
[20] = In vivo antitumor efficacy in nude mice by injecting a dose of 25 mg/kg, micronized free base in 20% HPbetaCD, perorally and the total drug exposure was determined (0-24hr); format: ADME, organism-based; parameters: time < 24 hr, dose 25 mg/kg, route oral; details: mouse, po
[21] = as §3; format: ADME, organism-based; parameters: dose 25 mg/kg, route oral; details: mouse; remark: listed apart in the source
[22] = In vivo antitumor efficacy in nude mice by injecting a dose of 25 mg/kg, micronized free base in 20% HPbetaCD, iv and the total drug exposure was determined. (0-24hr); format: ADME, organism-based; parameters: time < 24 hr, dose 25 mg/kg, route intravenous; details: mouse
[23] = In vivo antitumor efficacy in nude mice by injecting a dose of 25 mg/kg, as HCl salt in saline solution, perorally and the total drug exposure was determined (0-24hr); format: ADME, organism-based; parameters: time < 24 hr, dose 25 mg/kg, route oral; details: mouse, po
[24] = In vivo antitumor efficacy in cynomolgus monkeys by injecting a dose of 10 mg/kg, as HCl salt in saline solution, perorally and the total drug exposure was determined (0-8 hr); format: ADME, organism-based, Macaca fascicularis; parameters: time < 8 hr, dose 10 mg/kg, route oral; details: cynomolgus monkey, po; how it was run: as §1
[25] = test system: Mus musculus; experiment: In vivo antitumor efficacy in nude mice by injecting a dose of 25 mg/kg, as HCl salt in saline solution, perorally and the duration of action was reported; format: ADME, organism-based; parameters: dose 25 mg/kg, route oral; details: po
[26] = In vivo antitumor efficacy in cynomolgus monkeys by injecting a dose of 5 mg/kg, as HCl salt in saline solution, intravenously and the total drug exposure was determined (0-8 hr); format: ADME, organism-based, Macaca fascicularis; parameters: time < 8 hr, dose 5 mg/kg, route intravenous; details: cynomolgus monkey, iv
How it was run: (§4)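 Cynomolgus monkeys; hydrochloride salt in saline iv, or compound given po (as hydrochloride, as micronized free base in corn oil, or as hydrochloride in 0.4% methyl cellulose, depending on compound).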

[27] = In vivo antitumor efficacy in cynomolgus monkeys by injecting a dose of 5 mg/kg, as HCl salt in saline solution, iv and the serum half-life was determined; format: ADME, organism-based, Macaca fascicularis; parameters: dose 5 mg/kg, route intravenous; details: cynomolgus monkey; how it was run: as §4
[28] = Oral bioavailability in mouse (nude) (dose 25 mg/kg i.v.); format: ADME, organism-based; details: in vivo
[29] = Oral bioavailability in nude mice; format: ADME, organism-based; details: mouse, in vivo, read-out: Bioavailabiility
[30] = as §3; format: ADME, organism-based; parameters: dose 25 mg/kg, route oral; details: mouse; remark: listed apart in the source
[31] = In vivo antitumor efficacy in nude mice by injecting a dose of 25 mg/kg, micronized free base in 20% HPbetaCD, iv and the serum half-life was determined; format: ADME, organism-based; parameters: dose 25 mg/kg, route intravenous; details: mouse
[32] = In vivo antitumor efficacy in cynomolgus monkeys by injecting a dose of 10 mg/kg, as HCl salt in saline solution, perorally and the maximum drug concentration was determined; format: ADME, organism-based, Macaca fascicularis; parameters: dose 10 mg/kg, route oral; details: cynomolgus monkey, po; how it was run: as §4
[33] = In vivo antitumor efficacy in cynomolgus monkeys by injecting a dose of 5 mg/kg, as HCl salt in saline solution, perorally and the total drug exposure was determined (0-8 hr); format: ADME, organism-based, Macaca fascicularis; parameters: time < 8 hr, dose 5 mg/kg, route oral; details: cynomolgus monkey, po; how it was run: as §4
[34] = test system: Cynomolgus monkey; experiment: In vivo antitumor efficacy in cynomolgus monkeys by injecting a dose of 10 mg/kg, as HCl salt in saline solution, perorally and the duration of action was reported; format: ADME, organism-based, Macaca fascicularis; parameters: dose 10 mg/kg, route oral; details: po; how it was run: as §4
[35] = In vivo antitumor efficacy in nude mice by injecting a dose of 25 mg/kg, as HCl salt in saline solution, iv and the total drug exposure was determined. (0-24hr); format: ADME, organism-based; parameters: time < 24 hr, dose 25 mg/kg, route intravenous; details: mouse
[36] = In vivo antitumor efficacy in nude mice by injecting a dose of 25 mg/kg, as HCl salt in saline solution, iv and the serum half-life was determined; format: ADME, organism-based; parameters: dose 25 mg/kg, route intravenous; details: mouse
[37] = In vivo antitumor efficacy in cynomolgus monkeys by injecting a dose of 5 mg/kg, as HCl salt in saline solution, perorally and the maximum drug concentration was determined; format: ADME, organism-based, Macaca fascicularis; parameters: dose 5 mg/kg, route oral; details: cynomolgus monkey, po; how it was run: as §4
[38] = In vivo antitumor efficacy expressed as plasma area under the curve 0.4 hr after iv dose of 25 mg/kg in nude mice; format: ADME, organism-based; parameters: time < 0.4 hr, dose 25 mg/kg, route intravenous; how it was run: as §1
[39] = In vivo antitumor efficacy expressed as plasma area under the curve 0.4 hr after a peroral dose of 25 mg/kg in nude mice; format: ADME, organism-based; parameters: time < 0.4 hr, dose 25 mg/kg, route oral; details: mouse, po; how it was run: as §1
[40] = In vivo antitumor efficacy in nude mice 0-24 hr after intravenous dose of 25 mg/kg expressed as Area under the curve; format: ADME, organism-based; parameters: time < 24 hr, dose 25 mg/kg, route intravenous; details: mouse; how it was run: as §1
[41] = In vivo antitumor efficacy expressed as maximum plasma concentration 0.4 hr after a peroral dose of 25 mg/kg in cynomolgus monkeys; format: ADME, organism-based, Macaca fascicularis; parameters: dose 25 mg/kg, route oral; details: cynomolgus monkey, po; how it was run: as §1

Structure (SMILES): O=C(Cc1cc[n+]([O-])cc1)N1CCN(C2c3ccc(Cl)cc3CCc3cc(Br)cnc32)CC1 (stereo unspecified)
half-life [1]: 2.6 h | AUC at 24 h [2]: 23400 ng·h/mL | AUC [3]: 16700 ng·h/mL | Time above IC50 [4]: 24 h | Cmax [5]: 3000 nM | Cmax [6]: 5700 nM | half-life [7]: 1.2 h | Time above IC50 [8]: 24 h | AUC at 24 h [9]: 19600 ng·h/mL | AUC at 48 h [10]: 35600 ng·h/mL | AUC at 48 h [11]: 24400 ng·h/mL | bioavailability [12]: 84% | Cmax [13]: 1200 nM | Cmax [14]: 10000 nM | AUC at 48 h [15]: 9400 ng·h/mL | Time above IC50 [16]: 6 h | pIC50 [17]: < 4.42 | bioavailability [18]: 38.5% | Time above IC50 [19]: 7 h

AUC at 24 h [20]: 55200 ng·h/mL | Cmax [21]: 38800 nM | AUC at 24 h [22]: 57200 ng·h/mL | AUC at 24 h [23]: 70800 ng·h/mL | AUC at 8 h [24]: 12700 ng·h/mL | Time above IC50 [25]: 8 h | AUC at 8 h [26]: 12300 ng·h/mL | half-life [27]: 2.4 h | bioavailability [28]: 100% | bioavailability [29]: 96.6% | Cmax [30]: 71100 nM | half-life [31]: 1.5 h | Cmax [32]: 2000 nM | AUC at 8 h [33]: 4270 ng·h/mL | pIC50 [17]: < 4.46 | Time above IC50 [34]: 24 h | AUC at 24 h [35]: 33900 ng·h/mL | bioavailability [18]: 35% | half-life [36]: 1.2 h | Cmax [37]: 500 nM
Structure (SMILES): NC(=O)N1CCC(CC(=O)N2CCN(C3c4ccc(Cl)cc4CCc4cc(Br)cnc43)CC2)CC1 (stereo unspecified)

Structure (SMILES): O=C(Cc1ccncc1)N1CCN(C2c3ccc(Cl)cc3CCc3cccnc32)CC1 (stereo unspecified)
AUC at 0.4 h [38]: 1800 ng·h/mL | AUC at 0.4 h [39]: 240 ng·h/mL | half-life [7]: 0.2 h | bioavailability [12]: 13% | Cmax [14]: 900 nM | Time above IC50 [16]: 1 h | pIC50 [17]: < 4.34

Structure (SMILES): O=C(Cc1cc[n+]([O-])cc1)N1CCN([C@@H]2c3ccc(Cl)cc3CCc3cc(Br)cnc32)CC1
AUC at 8 h [24]: 9100 ng·h/mL | Time above IC50 [4]: 12 h | half-life [7]: 1.18 h | AUC at 24 h [9]: 31900 ng·h/mL | AUC at 24 h [40]: 27100 ng·h/mL | bioavailability [12]: 100% | Cmax [41]: 1800 nM | Cmax [14]: 25000 nM | pIC50 [17]: < 4.42 | Time above IC50 [19]: 7 h
